Assay results from ChEMBL document CHEMBL1156233, “Synthesis and anti-HIV activity of alkylated quinoline 2,4-diols” (Bioorg Med Chem, 2010).

What was measured:
[1] = tested on: Human immunodeficiency virus 1; assay: Antiviral activity against Human immunodeficiency virus 1 NL4.3 infected human CEM cells expressing GFP at 21.20 uM measured up to 8 days postinfection by p24 antigen capture ELISA; assay type: functional; conditions: Human immunodeficiency virus 1, NL4.3, CCRF-CEM, 192 h
How it was run: (§1)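 CD4+ T-lymphoblastoid CEM-GFP cells were infected with HIV-1 NL4-3 at MOI 0.05, following the lab's published protocol. Cells were then exposed to each compound at a concentration found non-cytotoxic by MTT and kept up to 8 days post infection. Virus was read out by p24 antigen-capture ELISA. IC50 is the concentration giving 50% protection of cells from virus (n = 3).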

[2] = tested on: Human immunodeficiency virus 1; assay: Antiviral activity against Human immunodeficiency virus 1 NL4.3 infected human CEM cells expressing GFP measured up to 8 days postinfection by p24 antigen capture ELISA; assay type: functional, organism-based; conditions: Human immunodeficiency virus 1, NL4.3, CCRF-CEM, 192 h; how it was run: as §1
[3] = tested on: Human immunodeficiency virus 1; assay: Antiviral activity against Human immunodeficiency virus 1 NL4.3 infected human CEM cells expressing GFP at 27.42 uM measured up to 8 days postinfection by p24 antigen capture ELISA; assay type: functional; conditions: Human immunodeficiency virus 1, NL4.3, CCRF-CEM, 192 h; how it was run: as §1
[4] = Cytotoxicity against human CEM cells expressing GFP after 48 to 72 hrs by MTT assay; assay type: cell-based; conditions: CEM cells expressing GFP (CCRF-CEM)
How it was run: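 MTT cell-viability kit used per the manufacturer's protocol. CEM-GFP cells were seeded at 2 × 10⁴ cells/well and given compound at a range of concentrations, with untreated wells as controls. Formazan was solubilized and read at 540 nm. CC50 is the concentration reducing cell proliferation by 50% (n = 3).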

[5] = Therapeutic index, ratio of CC50 for human CEM cells expressing GFP to IC50 for Human immunodeficiency virus 1 NL4.3; assay type: cell-based, CCRF-CEM; conditions: read-out: Ratio CC50/IC50
[6] = tested on: Human immunodeficiency virus 1; assay: Antiviral activity against Human immunodeficiency virus 1 NL4.3 infected human CEM cells expressing GFP at 35.17 uM measured day 8 on post infection by p24 antigen capture ELISA; assay type: functional; conditions: Human immunodeficiency virus 1, NL4.3, CCRF-CEM, 192 h; how it was run: as §1
[7] = tested on: Human immunodeficiency virus 1; assay: Antiviral activity against Human immunodeficiency virus 1 NL4.3 infected human CEM cells expressing GFP at 30.56 uM measured up to 8 days postinfection by p24 antigen capture ELISA; assay type: functional; conditions: Human immunodeficiency virus 1, NL4.3, CCRF-CEM, 192 h; how it was run: as §1
[8] = tested on: Human immunodeficiency virus 1; assay: Antiviral activity against Human immunodeficiency virus 1 NL4.3 infected human CEM cells expressing GFP at 43.29 uM measured up to 8 days postinfection by p24 antigen capture ELISA; assay type: functional; conditions: Human immunodeficiency virus 1, NL4.3, CCRF-CEM, 192 h; how it was run: as §1
[9] = tested on: Human immunodeficiency virus 1; assay: Antiviral activity against Human immunodeficiency virus 1 NL4.3 infected human CEM cells expressing GFP at 14.98 uM measured up to 8 days postinfection by p24 antigen capture ELISA; assay type: functional; conditions: Human immunodeficiency virus 1, NL4.3, CCRF-CEM, 192 h; how it was run: as §1
[10] = tested on: Human immunodeficiency virus 1; assay: Antiviral activity against Human immunodeficiency virus 1 NL4.3 infected human CEM cells expressing GFP at 8.41 uM measured up to 8 days postinfection by p24 antigen capture ELISA; assay type: functional; conditions: Human immunodeficiency virus 1, NL4.3, CCRF-CEM, 192 h; how it was run: as §1
[11] = tested on: Human immunodeficiency virus 1; assay: Antiviral activity against Human immunodeficiency virus 1 NL4.3 infected human CEM cells expressing GFP at 1.84 uM measured up to 8 days postinfection by p24 antigen capture ELISA; assay type: functional; conditions: Human immunodeficiency virus 1, NL4.3, CCRF-CEM, 192 h; how it was run: as §1
[12] = tested on: Human immunodeficiency virus 1; assay: Antiviral activity against Human immunodeficiency virus 1 NL4.3 infected human CEM cells expressing GFP at 1.68 uM measured up to 8 days postinfection by p24 antigen capture ELISA; assay type: functional; conditions: Human immunodeficiency virus 1, NL4.3, CCRF-CEM, 192 h; how it was run: as §1
[13] = tested on: Human immunodeficiency virus 1; assay: Antiviral activity against Human immunodeficiency virus 1 NL4.3 infected human CEM cells expressing GFP at 65.93 uM measured up to 8 days postinfection by p24 antigen capture ELISA; assay type: functional; conditions: Human immunodeficiency virus 1, NL4.3, CCRF-CEM, 192 h; how it was run: as §1
[14] = tested on: Human immunodeficiency virus 1; assay: Antiviral activity against Human immunodeficiency virus 1 NL4.3 infected human CEM cells expressing GFP at 59.80 uM measured up to 8 days postinfection by p24 antigen capture ELISA; assay type: functional; conditions: Human immunodeficiency virus 1, NL4.3, CCRF-CEM, 192 h; how it was run: as §1
[15] = tested on: Human immunodeficiency virus 1; assay: Antiviral activity against Human immunodeficiency virus 1 NL4.3 infected human CEM cells expressing GFP at 12.30 uM measured up to 8 days postinfection by p24 antigen capture ELISA; assay type: functional; conditions: Human immunodeficiency virus 1, NL4.3, CCRF-CEM, 192 h; how it was run: as §1
[16] = tested on: Human immunodeficiency virus 1; assay: Antiviral activity against Human immunodeficiency virus 1 NL4.3 infected human CEM cells expressing GFP at 18.58 uM measured up to 8 days postinfection by p24 antigen capture ELISA; assay type: functional; conditions: Human immunodeficiency virus 1, NL4.3, CCRF-CEM, 192 h; how it was run: as §1
[17] = tested on: Human immunodeficiency virus 1; assay: Antiviral activity against Human immunodeficiency virus 1 NL4.3 infected human CEM cells expressing GFP at 19.60 uM measured up to 8 days postinfection by p24 antigen capture ELISA; assay type: functional; conditions: Human immunodeficiency virus 1, NL4.3, CCRF-CEM, 192 h; how it was run: as §1
[18] = tested on: Human immunodeficiency virus 1; assay: Antiviral activity against Human immunodeficiency virus 1 NL4.3 infected human CEM cells expressing GFP at 1.59 uM measured up to 8 days postinfection by p24 antigen capture ELISA; assay type: functional; conditions: Human immunodeficiency virus 1, NL4.3, CCRF-CEM, 192 h; how it was run: as §1
[19] = tested on: Human immunodeficiency virus 1; assay: Antiviral activity against Human immunodeficiency virus 1 NL4.3 infected human CEM cells expressing GFP at 23.36 uM measured up to 8 days postinfection by p24 antigen capture ELISA; assay type: functional; conditions: Human immunodeficiency virus 1, NL4.3, CCRF-CEM, 192 h; how it was run: as §1
[20] = tested on: Human immunodeficiency virus 1; assay: Antiviral activity against Human immunodeficiency virus 1 NL4.3 infected human CEM cells expressing GFP at 22.30 uM measured up to 8 days postinfection by p24 antigen capture ELISA; assay type: functional; conditions: Human immunodeficiency virus 1, NL4.3, CCRF-CEM, 192 h; how it was run: as §1
[21] = tested on: Human immunodeficiency virus 1; assay: Antiviral activity against Human immunodeficiency virus 1 NL4.3 infected human CEM cells expressing GFP at 16.73 uM measured up to 8 days postinfection by p24 antigen capture ELISA; assay type: functional; conditions: Human immunodeficiency virus 1, NL4.3, CCRF-CEM, 192 h; how it was run: as §1
[22] = tested on: Human immunodeficiency virus 1; assay: Antiviral activity against Human immunodeficiency virus 1 NL4.3 infected human CEM cells expressing GFP at 31.12 uM measured up to 8 days postinfection by p24 antigen capture ELISA; assay type: functional; conditions: Human immunodeficiency virus 1, NL4.3, CCRF-CEM, 192 h; how it was run: as §1
[23] = Solubility of the compound; assay type: physicochemical
[24] = tested on: Human immunodeficiency virus 1; assay: Antiviral activity against Human immunodeficiency virus 1 NL4.3 infected human CEM cells expressing GFP at 24.48 uM measured up to 8 days postinfection by p24 antigen capture ELISA; assay type: functional; conditions: Human immunodeficiency virus 1, NL4.3, CCRF-CEM, 192 h; how it was run: as §1
[25] = tested on: Human immunodeficiency virus 1; assay: Antiviral activity against Human immunodeficiency virus 1 NL4.3 infected human CEM cells expressing GFP at […] uM measured up to 8 days postinfection by p24 antigen capture ELISA; assay type: functional; conditions: Human immunodeficiency virus 1, NL4.3, CCRF-CEM, 192 h
[26] = tested on: Human immunodeficiency virus 1; assay: Antiviral activity against Human immunodeficiency virus 1 NL4.3 infected human CEM cells expressing GFP at 20.20 uM measured up to 8 days postinfection by p24 antigen capture ELISA; assay type: functional; conditions: Human immunodeficiency virus 1, NL4.3, CCRF-CEM, 192 h; how it was run: as §1
[27] = tested on: Human immunodeficiency virus 1; assay: Antiviral activity against Human immunodeficiency virus 1 NL4.3 infected human CEM cells expressing GFP at 23.51 uM measured up to 8 days postinfection by p24 antigen capture ELISA; assay type: functional; conditions: Human immunodeficiency virus 1, NL4.3, CCRF-CEM, 192 h; how it was run: as §1
[28] = tested on: Human immunodeficiency virus 1; assay: Antiviral activity against Human immunodeficiency virus 1 NL4.3 infected human CEM cells expressing GFP at 4.98 uM measured up to 8 days postinfection by p24 antigen capture ELISA; assay type: functional; conditions: Human immunodeficiency virus 1, NL4.3, CCRF-CEM, 192 h
How it was run: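 Human CD4+ T-cell line CEM-GFP infected with HIV-1 NL4.3 at MOI 0.05, then incubated with compound at a non-cytotoxic concentration (chosen from a prior MTT viability assay in CEM-GFP) for up to 8 days post-infection. Protection is read by p24 antigen capture ELISA, n = 3.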

SMILES | IC50 [2] [µM] | CC50 [4] [µM] | selectivity ratio [5] | also measured
C=CCOc1cc(OCCC=C(C)C)c2ccccc2n1 |  |  |  | inhibition at 21.2 µM [1]: 16%
C#CCOc1c(CC#C)c(O)nc2ccccc12 | 11.6 | 147 | 12.7 | inhibition at 27.42 µM [3]: 92.4%
C#CCOc1cc(O)nc2ccccc12 | 19.3 | 103 | 5.3 | inhibition at 35.17 µM [6]: 65.1%
CC(C)=CCOc1cc(O)nc2ccccc12 | 8.95 | 77.4 | 8.64 | inhibition at 30.56 µM [7]: 95.5%
CC(C)CCOc1cc(O)nc2ccccc12 | 3.89 | 115 | 29.5 | inhibition at 43.29 µM [8]: 76.7%
C#CCOc1cc(OCC=C(C)C)nc2ccccc12 |  |  |  | inhibition at 14.98 µM [9]: 2.56%
CC(C)=CCC1(CC=C(C)C)C(=O)Nc2ccccc2C1=O | 2.35 | 62.6 | 26.6 | inhibition at 8.41 µM [10]: 96%
C=CCOc1cc(OCCC(C)C)c2ccccc2n1 |  |  |  | inhibition at 1.84 µM [11]: 23%
CC(C)=CCOc1cc(OCCC(C)C)c2ccccc2n1 |  |  |  | inhibition at 1.68 µM [12]: 31.2%
CCCCOc1c(CCCC)c(O)nc2ccccc12 | 34.4 | 192 | 5.56 | inhibition at 65.93 µM [13]: 81%
CC(C)CCOc1c(CCC(C)C)c(O)nc2ccccc12 | 34.9 | 160 | 4.59 | inhibition at 59.8 µM [14]: 88.6%
CC(C)=CCCOc1cc(OCCC=C(C)C)c2ccccc2n1 |  |  |  | inhibition at 12.3 µM [15]: 32.7%
C#CCOc1cc(OCCC(C)C)nc2ccccc12 |  |  |  | inhibition at 18.58 µM [16]: 56.4%
C#CCOc1cc(OCCCC)nc2ccccc12 |  |  |  | inhibition at 19.6 µM [17]: 56.4%
CC(C)=CCCOc1cc(OCCC(C)C)c2ccccc2n1 |  |  |  | inhibition at 1.59 µM [18]: 15%
CC(C)CCOc1cc(OCc2ccccc2)nc2ccccc12 |  |  |  | inhibition at 23.36 µM [19]: 47%
C=CCOc1cc(OCC=C(C)C)c2ccccc2n1 |  |  |  | inhibition at 22.3 µM [20]: 35%
C#CCOc1cc(OCC=C)nc2ccccc12 |  |  |  | inhibition at 16.73 µM [21]: 16.1%
C=CCC1(CC=C)C(=O)Nc2ccccc2C1=O |  |  |  | inhibition at 31.12 µM [22]: 44.3%
CCCCC1(CCCC)C(=O)Nc2ccccc2C1=O |  |  |  | solubility [23]: Insoluble
CC(C)Oc1c(C(C)C)c(O)nc2ccccc12 |  |  |  | solubility [23]: Insoluble
CCCCCCCCOc1cc(OCCCCCCCC)c2ccccc2n1 |  |  |  | solubility [23]: Insoluble
CCCC1(CCC)C(=O)Nc2ccccc2C1=O | 16.7 | 113 | 6.78 | inhibition at 24.48 µM [24]: 74.7%
CC(C)=CCCC1(CCC=C(C)C)C(=O)Nc2ccccc2C1=O | 3.23 | 67.4 | 20.9 | inhibition at 12.3 µM [15]: 82%
CC(C)=CCCOc1c(CCC=C(C)C)c(O)nc2ccccc12 | 8.76 | 103 | 11.8 | inhibition at 23.07 µM [25]: 68.3%
CC(C)=CCOc1c(CC=C(C)C)c(O)nc2ccccc12 | 3.8 | 71.2 | 18.7 | inhibition at 20.2 µM [26]: 87.5%
C=CC(C)(C)C1(CC=C(C)C)C(=O)Nc2ccccc2C1=O (stereo not given) [BUCHAPINE] | 2.99 | 55.9 | 18.7 | inhibition at 23.51 µM [27]: 80.1%
Cc1cn([C@H]2C[C@H](N=[N+]=[N-])[C@@H](CO)O2)c(=O)[nH]c1=O [ZIDOVUDINE] | 1.04 |  |  | inhibition at 4.98 µM [28]: 89.8%
